Where a name gives a salt, the structure may show the parent alone.
How the values were obtained:
MCF7 = assay: Cytotoxicity against human MCF7 cells after 48 hrs by SRB assay; format: functional; settings: MCF7, 48 h; for CC50: read-out: LC50 (the source's name)
How it was run: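 MCF-7 cells grown in RPMI-1640 with 10% FCS at 37 °C, 5% CO2. Cells with >97% viability (trypan blue) seeded and grown one day, then exposed to several concentrations for 48 h, in triplicate. Fixed with TCA at 4 °C for 1 h, stained with 0.4% SRB, bound dye dissolved in 0.01 M Tris pH 10.4, OD read at 540 nm. GI50 obtained by regression; TGI and LC50 from Ti/Tz.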

[1] = (§1) Cytotoxicity against African green monkey Vero cells after 48 hrs by SRB assay; format: cell-based; settings: chlorocebus sabaeus, Vero cells
Vero = assay: as §1; format: cell-based; settings: chlorocebus sabaeus, vero, 48 h
[2] = Antiinflammatory activity assessed as inhibition of heat-induced egg albumin denaturation at 1 mM after 15 mins relative to control; format: functional
How it was run: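 Egg albumin from fresh hen's egg (0.4 ml) in PBS pH 6.4 with test solution (1 mM), 10 ml total; water as control. Incubated 37±2 °C for 15 min, then heated 70 °C for 5 min. After cooling, absorbance read at 660 nm against vehicle blank. Diclofenac sodium 1 mM as reference. % inhibition of denaturation calculated from test and control absorbances.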

[3] = Antioxidant activity assessed as inhibition of DPPH radical generation at 1 mM after 30 mins relative to control; format: functional
How it was run: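 1 ml of compound (1 mM) mixed with 3.0 ml DPPH (0.5 mmol/L in methanol). Absorbance at 517 nm after 30 min at 37 °C. % scavenging = (A control − A sample)/A control × 100, with control being DPPH alone. Ascorbic acid as standard; mean of two replicates.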

[4] = Antioxidant activity assessed as inhibition of nitric oxide radical generation at 1 mM using sodium nitroprusside after 150 mins by Griess assay relative to control; format: functional
How it was run: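 NO generated from 1 ml 10 mM sodium nitroprusside mixed with 1 ml of 1 mM compound in phosphate buffer (0.2 M, pH 7.4). Incubated 25 °C for 150 min, then mixed with 1.0 ml Griess reagent (1% sulphanilamide, 0.1% naphthylethylenediamine dichloride, 2% phosphoric acid). Absorbance read at 546 nm; % inhibition from control and sample absorbances. Ascorbic acid standard; mean of two replicates.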

[5] = Antioxidant activity assessed as inhibition of superoxide radical generation at 1 mM after 5 mins by NBT reduction assay relative to control; format: functional
How it was run: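 1 ml NBT solution ([…]), 1 ml NADH ([…]) and 1 ml compound (1 mM) mixed, all in phosphate buffer pH 7.4. Reaction started with 1 ml PMS ([…]), then incubated 25 °C for 5 min. Absorbance at 560 nm against blank; % inhibition from control and sample absorbances. Ascorbic acid standard; mean of two replicates.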

SMILES	GI50 (MCF7)	TGI (MCF7)	CC50 (MCF7)	GI50 at 48 h [1]	LC50 (Vero)	TGI (Vero)	inhibition [2]	inhibition [3]	inhibition [4]	inhibition [5]
COc1cc(/C(Cl)=C/C=C(\C#N)C(=O)c2c[nH]c3ccccc23)cc(OC)c1OC	4 µM	94.3 µM	> 100 µM	16.2 µM	54.2 µM	35.9 µM	86.2%	21.1%	73.3%	59.1%
Cc1[nH]c2ccccc2c1C(=O)/C(C#N)=C/C=C(\Cl)c1ccc(Br)cc1	73.9 µM	73.8 µM	> 100 µM				85.3%	15.8%	78.3%	69.1%
COc1ccc2[nH]cc(C(=O)/C(C#N)=C/C=C(\Cl)c3ccc(Br)cc3)c2c1	79.9 µM	> 100 µM	> 100 µM				88.1%	40.8%	76.7%	54.5%
COc1ccc(/C(Cl)=C/C=C(\C#N)C(=O)c2c[nH]c3ccc(Br)cc23)cc1	80.3 µM	> 100 µM	> 100 µM				78.2%	15.6%	56.2%	62.2%
COc1ccc(/C(Cl)=C/C=C(\C#N)C(=O)c2c[nH]c3ccc(OC)cc23)cc1	87.1 µM	> 100 µM	> 100 µM				79.5%	16.7%	41.6%	60.7%
O=C(O)Cc1ccccc1Nc1c(Cl)cccc1Cl							90.2%			
COc1cc(/C(Cl)=C/C=C(\C#N)C(=O)c2c[nH]c3ccc(Br)cc23)cc(OC)c1OC	30.8 µM	96.5 µM	> 100 µM	7.6 µM	41.5 µM	22.1 µM	90.8%	26.3%	36.7%	50%
COc1ccc(/C(Cl)=C/C=C(\C#N)C(=O)c2c[nH]c3ccc(Br)cc23)cc1OC	31.9 µM	> 100 µM	> 100 µM	8.2 µM	51.8 µM	38.4 µM	21.1%	11.8%	57.5%	80.9%
COc1ccc(/C(Cl)=C/C=C(\C#N)C(=O)c2c[nH]c3ccccc23)cc1OC	44.2 µM	> 100 µM	> 100 µM				85.3%	15.8%	75%	63.6%
N#C/C(=C\C=C(/Cl)c1ccc(Br)cc1)C(=O)c1c[nH]c2ccc(Br)cc12	> 100 µM	> 100 µM	> 100 µM				90.8%	15.8%	67.5%	83.6%
COc1ccc2[nH]cc(C(=O)/C(C#N)=C/C=C(\Cl)c3ccc(OC)c(OC)c3)c2c1	44.9 µM	> 100 µM	> 100 µM				87.2%	34.2%	74.2%	58.2%
COc1ccc(/C(Cl)=C/C=C(\C#N)C(=O)c2c(C)[nH]c3ccccc23)cc1	56.7 µM	> 100 µM	> 100 µM				83.1%	34.2%	74%	63.1%
COc1ccc(/C(Cl)=C/C=C(\C#N)C(=O)c2c(C)[nH]c3ccccc23)cc1OC	29.6 µM	93 µM	> 100 µM	11.8 µM	65.9 µM	41.1 µM	79.8%	22.4%	75.8%	66.4%
COc1cccc2c1C(=O)c1c(O)c3c(c(O)c1C2=O)C[C@@](O)(C(=O)CO)C[C@@H]3O[C@H]1C[C@H](N)[C@H](O)[C@H](C)O1 [DOXORUBICIN HYDROCHLORIDE]	< 0.1 µM	11 µM	97.1 µM	19 µM	52.6 µM	> 10 µM				
O=C1O[C@H]([C@@H](O)CO)C(O)=C1O								44.2%	42.6%	74.1%
N#C/C(=C\C=C(/Cl)c1ccc(Br)cc1)C(=O)c1c[nH]c2ccccc12	72.5 µM	81.5 µM	> 100 µM				38.5%	18.4%	76.7%	65.5%
COc1cc(/C(Cl)=C/C=C(\C#N)C(=O)c2c(C)[nH]c3ccccc23)cc(OC)c1OC	< 0.1 µM	83.7 µM	> 100 µM	12.4 µM	68.3 µM	42.6 µM	80.7%	14.5%	74.2%	58.2%
COc1ccc2[nH]cc(C(=O)/C(C#N)=C/C=C(\Cl)c3cc(OC)c(OC)c(OC)c3)c2c1	39.2 µM	> 100 µM	> 100 µM	9.5 µM	45.2 µM	12.1 µM	84.4%	46%	68.3%	50%
COc1ccc(/C(Cl)=C/C=C(\C#N)C(=O)c2c[nH]c3ccccc23)cc1	47.3 µM	> 100 µM	> 100 µM				80.2%	23.4%	76.9%	61.3%
